Bioassay records deposited in PubChem by The Scripps Research Institute Molecular Screening Center.
STAT1 inh: reduces IFN-gamma driven STAT1 reporter signal; NIH 3T3 STAT1-luciferase reporter, luminescence; inhibition, % at 5.5 µM; 200,000 tested, 0.35% active;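 active means inhibition above a set limit, the mean inhibition across all tested compounds plus 3 SD, cut at about 34% in these data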;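 further: 0% = IFN-gamma with DMSO and 100% = IFN-gamma with 300 µM nifuroxazide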
STAT3 act-1: increases IL-6 driven STAT3 reporter signal; U3A cells, IL-6 STAT3-luciferase reporter, luminescence; 100% = signal with IL-6 EC80 alone; activation (% of control), % at 5.6 µM; 190,000 tested, 0.91% active;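 active means activation above the screen-wide mean of compound activation plus 3 SD, cut at about 130% in these data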;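 further: 0% = background luminescence of wells with medium and substrate only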
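System – human U3A cells carrying STAT3-luciferase construct · Probe or stimulus – Interleukin-6, 33 ng/mL · Schedule – compound 1 h, then IL-6 6 h at 37 °C · Signal – luminescence from STAT3-driven luciferase reporter · Evaluation – percent of IL-6-only median luminescence · Benchmarks – IL-6-only high control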
STAT3 blocker: inhibitors of IL-6 induced STAT3 signaling | U3A cells, IL-6 STAT3-luciferase reporter, luminescence; host cell line lacks STAT1 | inhibition, % at 5.5 µM | 190,000 tested, 0.89% active;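 active means inhibition above the mean inhibition across all screened compounds plus 3 SD, cut at about 44% in these data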;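 further: 0% = DMSO only wells and 100% = 100 µM nifuroxazide control wells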
STAT1 act-1: increases IFN-gamma driven STAT1 reporter signal; NIH 3T3 STAT1-luciferase reporter, luminescence; 100% = IFN-gamma alone, no compound; activation (% of control), % at 5.5 µM; 200,000 tested, 2.6% active; AID 932;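 active means activation above the screen-wide mean activation plus 3 SD, cut at about 130% in these data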;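 further: raw ratio to IFN-gamma control signal so 100% means no change and 0% no light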
STAT3 act-2: confirmation of STAT3 signaling activators | shares compounds with STAT3 act-1 | U3A STAT3-luciferase reporter, IL-6 potentiation, luminescence; U3A cells lack STAT1; 100 means same as IL-6 alone | potentiation (% of control), % at 5.7 µM | 1,200 tested, 64% active;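 active means percent activation of the STAT3 luciferase reporter above a set limit taken from the earlier primary screen, cut at about 130% in these data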;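 further: 0% = background signal of medium plus substrate and 100% = median of IL-6 with DMSO wells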
NFkB act STAT3ct: activates NF-kappaB, counter-screen to STAT3 activators; shares compounds with STAT3 act-1; 1,200 tested, 11% active; activation (% of control), % at 5.7 µM; human cells, NF-kappaB reporter activation; AID 1309; in the data active means activation above about 120%;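 further: reporter induced by TNF-alpha stimulation; 100% = median of stimulated DMSO wells and 0% = no signal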
STAT1 act-2: STAT1 activation in STAT3 activator counter-screen; shares compounds with STAT3 act-1; NIH 3T3 STAT1-luciferase reporter, IFN-gamma, luminescence; 1,200 tested, 13% active; AID 1318; activation (% of control), % at 5.7 µM;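 active means activation above the solvent-only control well mean plus 3 SD, set per screening run, cut at about 120% in these data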;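 further: 100% = IFN-gamma with DMSO median signal so 100% means no change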
Starred values were filed as active, the others as inactive. Compounds with a hit are over-represented: about 4.3% of the library has one in this group of screens.

For CSCCC(NC(=O)COc1ccccc1)C(=O)O (stereo unspecified) the results were STAT1 inh -0.8, STAT3 act-1 105.6, STAT3 blocker -5.4 and STAT1 act-1 99.3.
Screening Cc1ccc(C)n1NC(=O)c1ccccc1O returned STAT1 inh 1.1, STAT3 act-1 153.2*, STAT3 blocker -54.7, STAT1 act-1 99.0, STAT3 act-2 151.4*, NFkB act STAT3ct 105.0 and STAT1 act-2 97.0.
CC1=NN(C(=O)c2ccc(Cn3cc([N+](=O)[O-])cn3)cc2)C(O)(C(F)(F)F)C1 (stereo unspecified) was read as STAT1 inh 7.5, STAT3 act-1 97.4, STAT3 blocker 5.9 and STAT1 act-1 93.5.
`CCC1=Nc2cc(C(=O)NCCCOC)ccc2Sc2ccccc21` gave STAT1 inh -7.6, STAT3 act-1 114.7, STAT3 blocker -11.0 and STAT1 act-1 107.0.
CCOC(=O)CSc1nc(-c2ccccc2)nc2c1oc1ccccc12 was read as STAT1 inh 7.5, STAT3 act-1 136.5*, STAT3 blocker -37.2, STAT1 act-1 93.1, STAT3 act-2 133.9*, NFkB act STAT3ct 111.3 and STAT1 act-2 94.0.
`COc1ccc(OC)c(NC(=O)COC(=O)CN(C)S(=O)(=O)c2ccc(C)cc2)c1` gave STAT1 inh -7.1, STAT3 act-1 97.7, STAT3 blocker 6.5 and STAT1 act-1 106.2.
Screening COc1ccc(S(=O)(=O)N2Cc3ccccc3CC2C(=O)Nc2nccs2)cc1 (stereo unspecified) returned STAT1 inh -22.9, STAT3 act-1 139.9*, STAT3 blocker -45.9, STAT1 act-1 120.6, STAT3 act-2 110.4, NFkB act STAT3ct 112.4 and STAT1 act-2 119.8.
For Cc1nc(CN2CCCCC2)cc(=O)[nH]1 the results were STAT1 inh 6.0, STAT3 act-1 101.3, STAT3 blocker 2.4 and STAT1 act-1 94.1.
Screening O=C(Oc1c(Cl)cc(Cl)c2ccccc12)N1CCCC1 returned STAT1 inh 9.7, STAT3 act-1 143.2*, STAT3 blocker -43.6, STAT1 act-1 91.1, STAT3 act-2 150.9*, NFkB act STAT3ct 112.2 and STAT1 act-2 106.8.
Screening COCCCNC(=O)Cn1c(=O)n(Cc2ccc(C(=O)NCCc3ccc(OC)c(OC)c3)cc2)c(=O)c2ccccc21 returned STAT1 inh -0.9, STAT3 act-1 101.6, STAT3 blocker -0.6 and STAT1 act-1 99.8.
Screening Brc1ccc2nc3c(n2c1)CCCC3 returned STAT1 inh 8.7, STAT3 act-1 92.1, STAT3 blocker 15.4 and STAT1 act-1 92.4.
For CCOC(=O)N/N=C1\CCc2ccccc21 the results were STAT1 inh -9.4, STAT3 act-1 107.7, STAT3 blocker -11.1 and STAT1 act-1 109.0.
`Nc1nnnn1/N=C/c1ccc(O)cc1` gave STAT1 inh -6.2, STAT3 act-1 101.7, STAT3 blocker -1.9 and STAT1 act-1 108.0.
For Oc1ccc(Cl)cc1/C=C/c1ccc2cccc(O)c2n1 the results were STAT1 inh 13.9, STAT3 act-1 166.5*, STAT3 blocker -74.0, STAT1 act-1 87.4, STAT3 act-2 155.6*, NFkB act STAT3ct 99.8 and STAT1 act-2 92.3.
`CC1CC(C)(C)NC(=S)O1` (stereo unspecified) gave STAT1 inh 1.0, STAT3 act-1 98.0, STAT3 blocker 7.8 and STAT1 act-1 98.7.
For C/C(N)=C(/C#N)C(=O)CSc1nnc(COc2ccccc2Cl)o1 the results were STAT1 inh 1.5, STAT3 act-1 139.0*, STAT3 blocker -39.3, STAT1 act-1 98.6, STAT3 act-2 134.4*, NFkB act STAT3ct 117.7 and STAT1 act-2 106.5.
For CCCC(=O)Nc1nc(C)c(-c2csc(Nc3ccc(Cl)cc3)n2)s1 the results were STAT1 inh 11.7, STAT3 act-1 177.5*, STAT3 blocker -97.1, STAT1 act-1 89.5, STAT3 act-2 162.5*, NFkB act STAT3ct 101.0 and STAT1 act-2 97.3.
CC(C)(C)c1ccc(/C=C/C(=O)NC2=NCCS2)cc1 was read as STAT1 inh 2.8, STAT3 act-1 79.4, STAT3 blocker 27.7 and STAT1 act-1 97.5.
Screening O=C1c2cccc(OCC(=O)N3N=C(c4cccs4)CC3c3ccc(F)cc3)c2CCN1Cc1cccnc1 (stereo unspecified) returned STAT1 inh 13.1, STAT3 act-1 84.9, STAT3 blocker 20.0 and STAT1 act-1 88.2.
Screening CCN(CC)C(=O)c1c(NC(=O)c2ccccc2)sc(C)c1C returned STAT1 inh 3.5, STAT3 act-1 99.2, STAT3 blocker 0.8 and STAT1 act-1 97.5.
`O=C(/C=C/c1ccc(F)cc1)N1CCCc2ccccc21` gave STAT1 inh -6.8, STAT3 act-1 90.9, STAT3 blocker 12.5 and STAT1 act-1 105.2.
O=c1c(-c2ccc(Cl)cc2)cnc2n1CCS2 was read as STAT1 inh -14.7, STAT3 act-1 97.2, STAT3 blocker 10.0 and STAT1 act-1 112.4.
Cc1ccc(C2NC(=O)c3c(sc(C)c3C)N2)c(O)c1 (stereo unspecified) was read as STAT1 inh -1.4, STAT3 act-1 157.9*, STAT3 blocker -58.9, STAT1 act-1 101.2, STAT3 act-2 159.1*, NFkB act STAT3ct 106.1 and STAT1 act-2 98.2.
`Oc1cccc2ccc(/C=C/c3cccs3)nc12` gave STAT1 inh 0.1, STAT3 act-1 148.1*, STAT3 blocker -52.7, STAT1 act-1 100.0, STAT3 act-2 189.3*, NFkB act STAT3ct 121.3* and STAT1 act-2 101.9.
For CSc1ccc(/C=C/c2ccc3cccc(O)c3n2)cc1 the results were STAT1 inh -7.1, STAT3 act-1 89.0, STAT3 blocker 15.4 and STAT1 act-1 106.1.
Cc1ccc(-n2nc(C)c3c(-c4cccs4)c(C#N)c(N)nc32)cc1 was read as STAT1 inh 7.3, STAT3 act-1 144.2*, STAT3 blocker -46.7, STAT1 act-1 93.3, STAT3 act-2 124.5, NFkB act STAT3ct 99.4 and STAT1 act-2 103.5.
CNc1cc([N+](=O)[O-])ccc1N/C=C/C(=O)c1cccs1 was read as STAT1 inh -5.9, STAT3 act-1 176.3*, STAT3 blocker -91.5, STAT1 act-1 105.4, STAT3 act-2 152.7*, NFkB act STAT3ct 105.7 and STAT1 act-2 101.0.
Screening Cc1ccccc1C1c2[nH]c3ccccc3c2CCN1CCCn1cccn1 (stereo unspecified) returned STAT1 inh 6.5, STAT3 act-1 151.6*, STAT3 blocker -50.6, STAT1 act-1 92.2, STAT3 act-2 148.0*, NFkB act STAT3ct 103.8 and STAT1 act-2 89.7.
